The source made the active and inactive calls. The calls are words filed in the database; no cut-off is given here. Non-standard residues stand in square brackets, D forms with d. Residues, ends and D or L forms follow the SMILES beside them. *: point of attachment. X4 = CC1(C)[C@@H]2C[C@H]1[C@]1(C)OB([C@@H](CCCBr)N*)O[C@@H]1C2; dboroNva(5-Br) = OB(O)[C@@H](CCCBr)N*; dboroPhe = OB(O)[C@@H](Cc1ccccc1)N*; Benzoyl(4-I) = O=C(c1ccc(I)cc1)*; X2 = CC(C)C[C@@H](N*)B(O)O; Nle = CCCC[C@H](N)C(=O)O; Cbz = O=C(OCc1ccccc1)*; Ahx = NCCCCCC(=O)O
Key:
[1] = biological target: T1, Prostate-specific antigen (Homo sapiens, UniProt P07288); experiment: Inhibition of PSA (unknown origin) using Mu-SRKSQQY-AMC as substrate by fluorescence assay
T1 sequence (P07288 whole entry): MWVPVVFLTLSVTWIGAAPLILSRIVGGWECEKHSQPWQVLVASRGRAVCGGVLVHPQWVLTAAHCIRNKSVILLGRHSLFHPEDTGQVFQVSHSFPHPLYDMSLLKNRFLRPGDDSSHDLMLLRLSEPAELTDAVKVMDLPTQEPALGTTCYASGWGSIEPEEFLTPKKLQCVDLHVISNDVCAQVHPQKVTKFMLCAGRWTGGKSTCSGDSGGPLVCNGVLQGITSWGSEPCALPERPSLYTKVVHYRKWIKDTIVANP
Outline: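 Inhibitor added from DMSO stock. AMC fluorescence (ex 370, em 465 nm) followed over 30 min in triplicate. Ki = 1/slope × 1/(1+[S]/Km), from V0/Vi−1 plotted against [I].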

[2] = Selectivity ratio of Ki for bovine pancreas chymotrypsin to Ki for human seminal fluid PSA
[3] = Inhibition of bovine pancreas chymotrypsin using Suc-AAPF-AMC as substrate measured for 30 mins by fluorescence assay; set-up: species or system Bos taurus
Outline: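 Inhibitor added from DMSO stock; substrate added last and AMC fluorescence read immediately. Ki = 1/slope × 1/(1+[S]/Km), from V0/Vi−1 plotted against [I].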

[4] = system: Mus musculus; experiment: Biodistribution in tumor of nude mouse xenografted with human LNCAP cells expressing PSA at 230 to 580 uCi after 3 to 4 hrs by gamma counting analysis; assay type: ADME, organism-based, Neoplasm; settings: in vivo
Outline: (§1)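 Single mice sacrificed at 2, 4 and 6 h (or 2 and 4 h). Liver, kidney, heart, brain, muscle and tumor weighed and gamma-counted. Counts corrected for background and decay; %ID/g calculated against 0.01 mL of dosing solution.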

[5] = system: Kidney; experiment: Biodistribution in nude mouse kidney xenografted with human LNCAP cells expressing PSA at 230 to 580 uCi after 2 hrs by gamma counting analysis; assay type: ADME, organism-based; settings: in vivo; outline: as §1
[6] = system: Liver; experiment: Biodistribution in nude mouse liver xenografted with human LNCAP cells expressing PSA at 230 to 580 uCi after 2 hrs by gamma counting analysis; assay type: ADME, organism-based; settings: in vivo; outline: as §1
[7] = Selectivity ratio of Ki for human seminal fluid PSA to Ki for bovine pancreas chymotrypsin
[8] = Half life in ip dosed mouse; assay type: ADME, organism-based; settings: in vivo
Outline: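 Four animals sacrificed per time point; plasma counts per second normalised to starting counts.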

[9] = system: Mus musculus; experiment: Inhibition of total PSA level in nude mouse serum xenografted with human LNCAP cells at 10 mg/kg, iv qd administered 5 days/week for 3 weeks measured 24 hrs post last dose by ELISA relative to control; assay type: functional
Outline: (§2)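 LNCaP xenograft-bearing nude mice dosed 10 mg/kg iv (sterile saline) once daily, five consecutive days/week for three courses; controls untreated. Serum free and total PSA measured by ELISA 24 h after the last dose, also expressed per g tumor.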

[10] = system: Mus musculus; experiment: Inhibition of free PSA level in nude mouse serum xenografted with human LNCAP cells at 10 mg/kg, iv qd administered 5 days/week for 3 weeks measured 24 hrs post last dose by ELISA relative to control; assay type: functional; outline: as §2
[11] = system: LNCaP; experiment: Antitumor activity against human LNCAP cells expressing PSA xenografted in nude mouse assessed as delay in tumor growth at 10 mg/kg, iv qd administered 5 days/week for 3 weeks measured after 2 weeks; assay type: functional, organism-based; set-up: dose 10 mg/kg
Outline: (§3)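 Nude male mice (n = 10 per group) carrying subcutaneous PSA-producing LNCaP xenografts. Dosed 10 mg/kg iv once daily for three cycles of five consecutive days, compound in sterile saline; controls untreated. Tumor measured by caliper, volume = L × W × H × […]. Tumor size and body weight recorded twice per week.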

[12] = system: Mus musculus; experiment: Toxicity in nude mouse xenografted with human LNCAP cells expressing PSA assessed as body weight loss at 10 mg/kg, iv qd measured 5 days/week for 3 weeks; assay type: organism-based; set-up: dose 10 mg/kg, route intravenous; settings: in vivo; outline: as §3
[13] = system: LNCaP; experiment: Antitumor activity against human LNCAP cells expressing PSA xenografted in nude mouse assessed as tumor incident at 10 mg/kg, iv qd administered 5 days/week for 3 weeks measured after 3 weeks; assay type: functional, organism-based; set-up: dose 10 mg/kg; outline: as §3
[14] = biological target: T1, Prostate-specific antigen; experiment: Inhibition of PSA (unknown origin)

Structure (SMILES)	Ratio Ki [2]	Ki [3] [nM]	also measured
CC(C)C[C@H](NC(=O)[C@H](CCCCN)NC(=O)[C@H](CO)NC(=O)[C@@H](N)CO)C(=O)N[C@H](C=O)CCC(N)=O (H-SSKLQ-aldehyde)	–	–	Ki [1]: 45000 nM
CCCC[C@H](NC(=O)[C@H](CCC(N)=O)NC(=O)[C@H](CO)NC(=O)[C@H](Cc1ccccc1)NC(=O)CCCCCNC(=O)c1ccc(I)cc1)C(=O)N[C@H](CCCBr)B(O)O ({Benzoyl(4-I)-Ahx}-FSQ[Nle]-{dboroNva(5-Br)})	10.1	653	–
CCCC[C@H](NC(=O)[C@H](CCC(N)=O)NC(=O)[C@H](CO)NC(=O)[C@H](CO)NC(=O)CCCCCN)C(=O)N[C@H](CC(C)C)B(O)O (H-[Ahx]SSQ[Nle]-X2)	3.2	138	–
CCCC[C@H](NC(=O)[C@H](CCC(N)=O)NC(=O)[C@H](CO)NC(=O)[C@H](Cc1ccccc1)NC(=O)CCCCCNC(=O)c1ccc([125I])cc1)C(=O)N[C@H](CCCBr)B(O)O	–	–	Drug uptake [4]: Active; Drug uptake [5]: Active; Drug uptake [6]: Active
CCCC[C@H](NC(=O)[C@H](CCC(N)=O)NC(=O)[C@H](CO)NC(=O)C[C@H](Cc1ccc2ccccc2c1)NC(=O)CCCCCN)C(=O)N[C@H](Cc1ccccc1)B(O)O	0.03	7.21	–
CCCC[C@H](NC(=O)[C@H](CCC(N)=O)NC(=O)[C@H](CO)NC(=O)C[C@H](Cc1ccc2ccccc2c1)NC(=O)CCCCCN)C(=O)N[C@H](CCCBr)B(O)O	4.94	506	–
CCCC[C@H](NC(=O)[C@H](CCC(N)=O)NC(=O)[C@H](CO)NC(=O)[C@H](Cc1ccccc1)NC(=O)CCCCCN)C(=O)N[C@H](Cc1ccccc1)B(O)O (H-[Ahx]FSQ[Nle]-dboroPhe)	0.002	0.135	Ratio Ki [7]: 450
CCCC[C@H](NC(=O)[C@H](CCC(N)=O)NC(=O)[C@H](CO)NC(=O)[C@H](C)NC(=O)CCCCCN)C(=O)N[C@H](Cc1ccccc1)B(O)O (H-[Ahx]ASQ[Nle]-dboroPhe)	0.12	36.2	–
CCCC[C@H](NC(=O)[C@H](CCC(N)=O)NC(=O)[C@H](CO)NC(=O)[C@H](Cc1ccccc1)NC(=O)CCCCCNC(=O)c1ccc([125I])cc1)C(=O)N[C@H](CCCBr)B1O[C@@H]2C[C@H]3C[C@H](C3(C)C)[C@]2(C)O1	–	–	Drug uptake [4]: Active; Drug uptake [5]: Active; Drug uptake [6]: Active
CCCC[C@H](NC(=O)[C@H](CCC(N)=O)NC(=O)[C@H](CO)NC(=O)[C@H](CO)NC(=O)CCCCCNC(=O)c1ccc([125I])cc1)C(=O)N[C@H](CCCBr)B(O)O	–	–	half-life [8]: 0.2 h
CCCC[C@H](NC(=O)[C@H](CCC(N)=O)NC(=O)[C@H](CO)NC(=O)C[C@H](Cc1ccc2ccccc2c1)NC(=O)CCCCCNC(=O)c1ccc([125I])cc1)C(=O)N[C@H](Cc1ccccc1)B(O)O	–	–	half-life [8]: 2.7 h; Drug uptake [4]: Active; Drug uptake [5]: Active; Drug uptake [6]: Active
CCCC[C@H](NC(=O)[C@H](CCC(N)=O)NC(=O)[C@H](CO)NC(=O)[C@H](Cc1ccccc1)NC(=O)CCCCCN)C(=O)N[C@H](CCCBr)B1O[C@@H]2C[C@H]3C[C@H](C3(C)C)[C@]2(C)O1 (H-[Ahx]FSQ[Nle]-X4)	6.77	496	–
O=C(OCc1ccccc1)c1cccc(CC(=O)N2C(=O)[C@@H](Cc3ccc(O)cc3)[C@H]2C(=O)OCc2ccccc2)c1	–	–	IC50 [14]: 226 nM
CCCC[C@H](NC(=O)[C@H](CCC(N)=O)NC(=O)[C@H](CO)NC(=O)CCCCCN)C(=O)N[C@H](Cc1ccccc1)B(O)O	0.17	3.77	–

Further lines, with some results ahead:

Ratio Ki [2]	Ki [3] [nM]	Structure (SMILES)	also measured
0.83	251	CCCC[C@H](NC(=O)[C@H](CCC(N)=O)NC(=O)[C@H](CO)NC(=O)CCCCCN)C(=O)N[C@H](CCCBr)B(O)O	–
3.18	166	CCCC[C@H](NC(=O)[C@H](CCC(N)=O)NC(=O)[C@H](CO)NC(=O)[C@H](C)NC(=O)CCCCCN)C(=O)N[C@H](CCCBr)B(O)O (H-[Ahx]ASQ[Nle]-{dboroNva(5-Br)})	–
8.13	197	CCCC[C@H](NC(=O)[C@H](CCCCN)NC(=O)[C@H](CO)NC(=O)[C@H](CO)NC(=O)OCc1ccccc1)C(=O)N[C@H](CCCBr)B(O)O (Cbz-SSK[Nle]-{dboroNva(5-Br)})	–
8.03	581	CCCC[C@H](NC(=O)[C@H](CCC(N)=O)NC(=O)[C@H](CO)NC(=O)[C@H](Cc1ccccc1)NC(=O)CCCCCN)C(=O)N[C@H](CCCBr)B(O)O (H-[Ahx]FSQ[Nle]-{dboroNva(5-Br)})	inhibition in vivo at 10 mg/kg [9]: 40%; inhibition in vivo at 10 mg/kg [10]: 23%; Activity [11]: Active; Activity [12]: Non-toxic; Activity [13]: inactive
0.11	18.1	CCCC[C@H](NC(=O)[C@H](CCCCN)NC(=O)[C@H](CO)NC(=O)[C@H](CO)NC(=O)OCc1ccccc1)C(=O)N[C@H](Cc1ccccc1)B(O)O (Cbz-SSK[Nle]-dboroPhe)	–

From ChEMBL document CHEMBL2380267, “Structural optimization, biological evaluation, and application of peptidomimetic prostate specific antigen inhibitors” (J Med Chem, 2013)
